Source: PubChem (several laboratories)
L major viab – reduces viability of Leishmania major promastigotes; inhibition, % at 10 µM; resazurin fluorescence viability; 200,000 tested, 9% active; AID 1063; in the data active means inhibition above about 50%;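 further: promastigotes grown with compound for 44 hours at 28 °C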
Calb FLC – affects C. albicans growth with fluconazole; C. albicans CaCi-2 + fluconazole, Alamar Blue growth, 48 h; growth inhibition, % (concentration not given with the values); 300,000 tested, 0.57% active;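 active means growth inhibition above about 58% in most replicates, limit read from the data, passing the limit was not always enough; inconclusive means exactly half the replicates above a set limit; inactive means most replicates below a set limit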;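 further: all wells also contain fluconazole at 8 µg/ml as a sub-toxic cotreatment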
T cruzi inh – blocks replication of Trypanosoma cruzi; T. cruzi beta-gal in NIH3T3, luminescence, 90 h; inhibition, % (test concentration not listed); 300,000 tested, 1.4% active; AID 1885;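 active means mean inhibition across valid replicates above about 55%, limit read from the data; inconclusive means mean below that limit but half or more replicates reach it; inactive means mean below it, under half of replicates reach it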;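 further: signal also drops with host cell toxicity which is not excluded here; higher percent means less beta-gal luminescence so fewer parasites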
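Material: NIH/3T3 host cells with β-galactosidase reporter T. cruzi; Input: 5,000 host fibroblasts per well; Medium: DMEM, 2% fetal bovine serum; Compound: 50 nL DMSO compound solution per well; Schedule: 3 h host attachment, then at least 90 h co-culture; Detection: luminescent β-galactosidase signal after 60 min lysis.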
NALP1 inh – blocks the NALP1 inflammasome reconstituted in yeast; S. cerevisiae NALP1/ASC/caspase-1 growth, X-gal OD620, 72 h; inhibition, % at 10 µM; 280,000 tested, 0.61% active; AID 2071; in the data active means inhibition mostly above about 24%, no sharp cut-off; inactive means mostly below about 32%
PolyA inhibitor – blocks polyadenylation in yeast reporter cells; activity score, % at 12 µM; 300,000 tested, 0.02% active; S. cerevisiae SKY197-pL101 polyadenylation reporter, beta-gal luminescence; efflux-impaired pdr1/pdr3 knockout yeast; score 100 = 6 SD above DMSO;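 active means lowest replicate activity score at least 50, where 100 means six control SD above control mean; inconclusive means lowest score under 50 but half or more replicates reach 50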;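 further: yeast exposed to compound for 9 h at 30 °C; higher score means more reporter readthrough which indicates perturbed polyadenylation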
NALP3 yeast inh – inhibitors of NALP3 inflammasome in yeast; Yeast reconstituted NLRP3/ASC/caspase-1, beta-gal luminescence, 24 h; inhibition, % at 10 µM; 330,000 tested, 0.39% active;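 active means inhibition of 50% or more; inactive means inhibition below 50%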
Each line names hits and unclear results; the compound was inactive in the other large screens. This excerpt belongs to a sample that is enriched for hits.

CN(CC(=O)Nc1ccc(C#N)cc1)Cc1ccc(Cl)cc1	none
CC(C)CCNC(=O)c1nn(Cc2ccccc2)c(=O)c2ccccc12	none (no result: L major viab)
CC1CC(N(C(=O)c2ccc(Cl)cc2)c2ccccc2)c2ccccc2N1C(=O)c1ccco1 (configuration not stated)	L major viab 57
Cc1nonc1C(=O)N/N=C/c1ccc([N+](=O)[O-])o1	L major viab 94, Calb FLC 82
CCCCn1c(=N)n(CCOc2ccc(C)cc2)c2ccccc21	L major viab 97
C[C@H](CO)N1C[C@H](C)[C@@H](CN(C)S(=O)(=O)c2ccc(F)cc2)Oc2c(NS(=O)(=O)c3ccccc3)cccc2C1=O	none (no result: L major viab, Calb FLC, T cruzi inh, NALP1 inh, PolyA inhibitor)
COc1ccccc1Sc1nc(-c2ccccn2)ncc1OC	L major viab 83.4
COc1ccc(C(=O)/C=C/C(=O)N(Cc2ccccc2OC)C(C(=O)NC2CCCCC2)c2ccncc2)c(O)c1 (configuration not stated)	L major viab 99
O=C(NCc1ccco1)c1csc2c1CCCC2	none
CC(C)=NNc1nc(-c2ccccc2)cs1	L major viab 89
O=C(N/N=C/C(Br)=C\c1ccccc1)c1n[nH]c2c1CCC2	L major viab 53.8
CCC(C)(C)n1nnnc1C(c1ccncc1)N1CCN(c2cccc(OC)c2)CC1 (configuration not stated)	L major viab 53.8 (no result: NALP1 inh)
Cc1ccc(C)c(N(C(=O)c2csnn2)C(C(=O)NC2CCCCC2)c2ccccn2)c1 (configuration not stated)	none (no result: L major viab)
COc1ccccc1OCCCCN1CCN(c2ccccc2OC)CC1	none
CCOC(=O)CNc1c(-c2ccc(OC)cc2)nc2ccc(Cl)cn12	none
CS(=O)(=O)N1CCN(c2ccccc2NC(=O)CSc2ccc(Cl)cc2)CC1	none
NC(=O)c1c(NC(=O)c2ccccc2F)sc2c1CCCC2	Calb FLC 82 (no result: L major viab)
Cc1cc2ncc(S(=O)(=O)c3ccccc3)c(N)n2n1	none
COc1ccc(C)c2sc(N(CCCN(C)C)C(=O)c3ccc(S(=O)(=O)N(C)C)cc3)nc12	L major viab 74
COc1ccc(C(=O)Cn2nc(CNc3ccc(Br)cc3)[n+]3c2CCCCC3)cc1	T cruzi inh 59.1
CC1=NN(C(N)=S)C(=O)C1N=Nc1ccc(Cl)cc1Cl (configuration not stated)	none (no result: L major viab)
COc1ccc(Cn2c(SCc3ccc(C)cc3)nc3cc(OC)c(OC)cc3c2=N)cc1Cl	L major viab 100 (no result: NALP1 inh)
O=C(NCc1ccco1)C(c1cccs1)N(C(=O)C1COc2ccccc2O1)c1cccc(O)c1 (configuration not stated)	none
CC1CCCC(C)N1CC(O)COc1c(F)cc(Br)cc1F (configuration not stated)	L major viab 74
Nc1ccc(Cl)c(S(=O)(=O)Nc2ccc(Cl)cc2)c1	T cruzi inh 64.0 (no result: L major viab)
COCc1cc(CN2CCCC(CNC(=O)c3ccc(F)cc3)C2)ccc1OC (configuration not stated)	T cruzi inh 81
COc1cccc2cc(C(=O)NCCN3CCOCC3)c(=O)oc12	none (no result: L major viab)
O=C(C1CCC1)N1CCN(S(=O)(=O)c2ccccc2)CC1	none (no result: L major viab, NALP1 inh)
O=C(Nc1nnc(C2CC2)s1)C1CCCCN1S(=O)(=O)c1ccccc1 (configuration not stated)	none
CNC(=O)CN(c1ccc(Oc2ccccc2)cc1)S(=O)(=O)c1ccc(C)cc1	none (no result: L major viab)
CC(=O)Nc1ccc(S(=O)(=O)N2CCCCC2c2cccnc2)cc1 (configuration not stated)	none
C(=C1/CCCC2=C1Nc1ncnn1C2c1ccccc1)/c1ccccc1 (configuration not stated)	L major viab 100, T cruzi inh 74
COc1ccc(-c2cc(C(F)(F)F)n3nc(C(=O)NCCN4CCOCC4)cc3n2)cc1	none
CC1(c2ccccc2)NC(=O)N(CC(=O)Nc2ccc3c(c2)OCO3)C1=O (configuration not stated)	none
Cc1cc(-c2ccc(/C=N/n3cnnc3)o2)ccc1Cl	L major viab 65
CNC[C@@H](CC1CCCCC1)NC[C@H](CC(C)C)NCCc1cccc(C(F)(F)F)c1	Calb FLC 88 (no result: L major viab)
O=C(O)c1ccc2c(=O)[nH]c(CN3CCOCC3)nc2c1	none
